Assay results published in ChEMBL document CHEMBL4513216, “Probing the Open Global Health Chemical Diversity Library for Multistage-Active Starting Points for Next-Generation Antimalarials” (ACS Infect Dis, 2020).

Experiment: Toxicity liver stage against HepG2, at 10uM
Assay type: cell-based
Parameters: test concentration 10 uM, cell line HepG2-A16-CD81EGFP
Settings: human, HepG2-A16-CD81EGFP cells; read-out: INHIBITION
Summary of the method: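 Uninfected HepG2-A16-CD81EGFP cells, 3 × 10^3 per well, 1536-well, plated on prespotted compound at 10 μM final, parasite-free screening media added to match infected plates; puromycin 10 μM positive, DMSO 0.5% negative; run in parallel with 48 h PbLuc assay at 37 °C, 5% CO2; viability by CellTiter-Glo luminescence, normalized to controls.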

| SMILES | cytotoxicity at 10 µM |
| --- | --- |
| O=C(N[C@@H]1CNCCC[C@H]1O)c1ccc(OCc2ccccc2)cc1 | -3.39% |
| C[C@H]1C[C@@H]2CCN(C(=O)c3ccncc3)C[C@H]2O1 | -1.02% |
| Cn1cc(CN2CC[C@H]3OCC[C@@H](C(=O)NC4CCCC4)[C@@H]3C2)cn1 | 0.835% |
| COc1ccccc1OCC(=O)n1nc(C)c(C)c1C | -5.01% |
| CC(=O)N1CCCC(c2nc(N(C)C)ncc2-c2ccccc2)C1 (stereo unspecified) | 14.7% |
| CCS(=O)(=O)N1C[C@@H](O)[C@H](N2CCc3ccccc3C2)C1 | -3.63% |
| Cc1cc(C)nc(C2CCN(C(=O)CCn3ncc4ccccc43)C2)n1 (stereo unspecified) | -17.3% |
| Cc1ccccc1CC(=O)N[C@@H]1CCC[C@@H](N2CCNC(=O)C2)[C@@H]1O | -24.5% |
| Cc1ccnn1CCC(=O)N1C[C@@H](O)[C@H](Oc2cccc(F)c2)C1 | -15.8% |
| COc1ccccc1-c1nccnc1C1CCN(C(C)=O)CC1 | -1.69% |
| CCC(=O)N1CCCC(c2ncc3c(n2)CCN(C)C3)C1 (stereo unspecified) | -8.77% |
| CC(C)C(NC(=O)N1CCS(=O)(=O)CC1)c1ccccc1Cl (stereo unspecified) | 13.3% |
| COCCC(C)NS(=O)(=O)c1ccc(C)c(N(C)C)c1 (stereo unspecified) | -0.2% |
| CCc1nnc(CSc2ccccn2)o1 | -2.98% |
| Cc1ccc(S(=O)(=O)N(C)Cc2nccs2)cc1N(C)C | -9.78% |
| CN(CC(N)=O)C(=O)CCCn1ccc2cc(Cl)ccc21 | -2.13% |
| Cc1cc(CN(C)C(=O)NCc2ccnc(N(C)C)c2)no1 | 5.85% |
| CN(C)c1cccc(C2CCCN2S(N)(=O)=O)c1 (stereo unspecified) | -5.44% |
| CC(CNC(=O)c1cnccn1)Oc1cccc(Br)c1 (stereo unspecified) | 1.25% |
| Cc1cc(C)n(-c2ccc(C(=O)N3CCCC3c3cnn(C)c3)cc2)n1 (stereo unspecified) | -7.41% |
| O=C(CN1CCc2ccccc21)Nc1ccc(OC(F)F)cc1 | 16.8% |
| CCCn1cnnc1CNC1CCCC1 | -2.27% |
| Cc1ccsc1C(=O)NCc1cccnc1N(C)CCc1ccccn1 | -0.678% |

| SMILES | cytotoxicity at 10 µM |
| --- | --- |
| CCN1CCN(S(=O)(=O)c2ccc(Cc3cc(C)n[nH]c3=O)cc2)CC1 | -8.25% |
| O=C(c1ccc2c(c1)CCC2)N1C[C@@H](CN2CCOCC2)[C@@H](CO)C1 | 20.7% |
| CCCN1CCCn2nc(CNS(=O)(=O)c3ccc(C)cc3)cc2C1 | 1.6% |
| NC(=O)C1CCN(C(=O)CCn2ccc3cc(Br)ccc32)CC1 | -6.44% |
| CC1CN(Cc2cnn(C)c2)CCN1c1ccc2nncn2n1 (stereo unspecified) | 2.69% |
| Cc1nc(C(C)(C)C)sc1C(=O)NCCNc1ncccn1 | -4.83% |
| CCn1cc(NC(=O)C2CCN(CC(=O)NC(C)(C)CC)CC2)cn1 | -1.01% |
| COc1ncccc1CNC(=O)NC1CCCOc2ccccc21 (stereo unspecified) | -6.14% |
| CC(O)CN1CCN(C(=O)c2ccc(CN(C)C)cc2)CC1 (stereo unspecified) | -8.09% |
| Cc1nn(C)c(Cl)c1C1CCCN1C(=O)c1csnn1 (stereo unspecified) | -0.121% |
| CC(CNc1cncc(-n2cccn2)n1)N(C)c1ccccc1 (stereo unspecified) | -4.48% |
| CC(Cn1cccn1)NCc1csc(-c2ccccc2F)n1 (stereo unspecified) | -7.71% |
| COCCOc1cccc(C(=O)N2CCCC(n3cccn3)C2)c1 (stereo unspecified) | -7.81% |
| O=C(NCCO)c1sc2ncccc2c1C1CNCCO1 (stereo unspecified) | 11.2% |
| COc1ccccc1Cc1cncc(N2CC(C(=O)O)C2)n1 | 2.71% |
| C=C(C)CN1CCN(Cc2cnc(-c3ccccc3C)nc2)CC1 | -33.6% |
| Cc1ccc(CN(CCCN(C)C)Cc2cnc(C)n2C)o1 | 9.96% |
| CN(Cc1cn2c(n1)CN(C1CCOC1)CC2)Cc1ccco1 (stereo unspecified) | -2.15% |
| COCCN1CC[C@H](OC)[C@@H]1Cc1ccccc1 | -0.675% |
| CC(=O)N1CCC12CCN(Cc1ccco1)CC2 | 1.17% |
| O=C(C1CCOCC1)N1CCO[C@H]2[C@H](Oc3cccnc3)CC[C@@H]21 | 2.03% |
| CCn1ncc2c1C(COC)CN(S(=O)(=O)N(C)C)C2 (stereo unspecified) | 12.5% |
| O=C(NCC1CCCCC1)N1C[C@@H]2C[C@@H]1CN2 | -7.78% |
